Results from different studies.
Protocols differ between the studies behind these lines.
Organism: Plasmodium falciparum
Read-out: parasite growth

SMILES | method | strain | time | notes | IC50
CC(C)(C)CC(C)(C)c1ccc(O)c(Cc2ccc(Cl)cc2Cl)c1 |  | NF54 |  | blood stage | 16300 nM
CCN(CC)CCCC(C)Nc1ccnc2cc(Cl)ccc12 (stereo not shown) | ELISA | 3D7 | 72 h | blood stage | 3.3 nM
COC1=CC(c2ccc[nH]2)=N/C1=C\c1[nH]c(C(=O)O)cc1Cc1ccc(OC(F)(F)F)cc1 | SYBR Green | D6 | 72 h | blood stage | > 2500 nM
Cc1ccc(N(CC2=NCCN2)c2cccc(O)c2)cc1 |  | NF54 |  | blood stage | 36600 nM
CC1=C(C)/C(=C/c2cc(Cc3ccc(Cl)cc3)c(C)[nH]2)N=C1c1ccc[nH]1 | SYBR Green | D6 | 72 h | blood stage | 602 nM
Cc1ccc(N(c2ccc(NC(=O)CN(C)c3ccccc3N3CCCC3=O)cc2)C(C)C)cc1 | SYBR Green | DD2 |  | blood stage | 2.74 nM
Cc1[nH]c(/C=C2\N=C(c3ccc[nH]3)C3=C2OCCO3)cc1Cc1ccc(OC(F)(F)F)cc1 | SYBR Green | D6 | 72 h | blood stage | 30.3 nM
N=C(CC(O)c1nc2ccccc2c2ccc(Br)cc12)Nc1ccc(F)cc1 (stereo not shown) | ELISA | 3D7 | 72 h | blood stage | 19.5 nM
CC[C@H](CC[C@@H](C)[C@H]1CC[C@H]2[C@@H]3CC=C4C[C@@H](O)CC[C@]4(C)[C@H]3CC[C@]12C)C(C)C | SYBR Green | 3D7 | 48 h | blood stage | 9.29 µg/mL
CCCCCCCCNC(C)C(O)c1ccc(SC(C)C)cc1 (stereo not shown) | SYBR Green | 3D7 |  | blood stage | 807 nM
N=C(CC(O)c1cc2cccnc2c2cccnc12)Nc1ccc(F)cc1 (stereo not shown) | ELISA | 3D7 | 72 h | blood stage | 3200 nM
CC1=C(C)/C(=C/c2cc(-c3ccc(Cl)cc3)c(C)[nH]2)N=C1c1ccc[nH]1 | SYBR Green | D6 | 72 h | blood stage | > 2500 nM
N=C(CC(O)c1nc2cc(F)ccc2c2ccc(F)cc12)Nc1ccc(F)cc1 (stereo not shown) | ELISA | DD2 | 72 h | drug-resistant strain, blood stage | 936 nM
COc1ccc2cc1Oc1ccc(cc1)C[C@H]1c3c(cc4c(c3Oc3cc5c(cc3OC)CCN(C)[C@@H]5C2)OCO4)CCN1C |  | NF54 |  | blood stage | 188 nM
CCCCCCOc1ccc2c(=O)c3c([nH]c2c1)CCCC3 | SYBR Green | D6 | 72 h | blood stage | 0.447 nM
N=C(CC(O)c1nc2ccccc2c2ccc(Cl)cc12)Nc1ccc(F)cc1 (stereo not shown) | ELISA | DD2 | 72 h | drug-resistant strain, blood stage | 49.9 nM
Cc1[nH]c(/C=C2\N=C(c3ccc[nH]3)C=C2OCc2ccccc2)cc1Cc1ccc(OC(F)(F)F)cc1 | SYBR Green | D6 | 72 h | blood stage | 9.63 nM
CCN(CC)CCCC(C)Nc1ccnc2cc(Cl)ccc12 (stereo not shown) |  | NF54 |  | blood stage | 11.7 nM
CCOC1=CC(c2ccc[nH]2)=N/C1=C\c1cc(Cc2ccc(Cl)cc2)c(C)[nH]1 | SYBR Green | D6 | 72 h | blood stage | 4.92 nM
CN(Cc1cnc2nc(N)nc(N)c2n1)c1ccc(C(=O)N[C@@H](CCC(=O)O)C(=O)O)cc1 |  | NF54 |  | blood stage | 51.5 nM
COC1=C(OC)/C(=C/c2[nH]c(Cc3ccc(Cl)cc3)cc2Cc2ccc(Cl)cc2)N=C1c1ccc[nH]1 | SYBR Green | D6 | 72 h | blood stage | > 2500 nM
N=C(CC(O)c1nc2ccccc2c2ccccc12)Nc1ccc(F)cc1 (stereo not shown) | ELISA | DD2 | 72 h | drug-resistant strain, blood stage | 89.2 nM
